From ChEMBL document CHEMBL1143168, “Conformational preferences of natural and C3-modified epothilones in aqueous solution” (J Med Chem, 2008)

tested on: not listed separately; experiment: Antiproliferative activity against human PC3M cells after 72 hrs by methylene blue staining; type: functional, cell-based; details: PC-3M
Procedure, shortened: (§1)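 Human cancer cell lines exposed to compound for 72 h. Cells then fixed and total protein quantified by methylene blue staining. IC50 taken as concentration giving 50% growth inhibition.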

SMILES | IC50
C/C(=C\c1csc(C)n1)[C@@H]1C[C@@H]2O[C@@H]2CCC[C@H](C)[C@H](O)[C@@H](C)C(=O)C(C)(C)[C@@H](O)CC(=O)O1 [EPOTHILONE A] | 6.4 nM
C/C(=C\c1csc(C)n1)[C@@H]1C[C@@H]2O[C@@H]2CCC[C@H](C)[C@H](O)[C@@H](C)C(=O)C(C)(C)/C=C/C(=O)O1 [3-DEOXY-2,3-DIDEHYDRO-EPO A] | 24.8 nM
C/C(=C\c1csc(C)n1)[C@@H]1C[C@@H]2O[C@@H]2CCC[C@H](C)[C@H](O)[C@@H](C)C(=O)C(C)(C)CCC(=O)O1 [3-DEOXY-EPO A] | 79 nM

tested on: MCF7; experiment: Antiproliferative activity against human MCF7 cells after 72 hrs by methylene blue staining; type: functional, cell-based; details: MCF7, 72 h; procedure, shortened: as §1

SMILES | IC50
C/C(=C\c1csc(C)n1)[C@@H]1C[C@@H]2O[C@@H]2CCC[C@H](C)[C@H](O)[C@@H](C)C(=O)C(C)(C)[C@@H](O)CC(=O)O1 [EPOTHILONE A] | 2.9 nM
C/C(=C\c1csc(C)n1)[C@@H]1C[C@@H]2O[C@@H]2CCC[C@H](C)[C@H](O)[C@@H](C)C(=O)C(C)(C)/C=C/C(=O)O1 [3-DEOXY-2,3-DIDEHYDRO-EPO A] | 8.7 nM
C/C(=C\c1csc(C)n1)[C@@H]1C[C@@H]2O[C@@H]2CCC[C@H](C)[C@H](O)[C@@H](C)C(=O)C(C)(C)CCC(=O)O1 [3-DEOXY-EPO A] | 58.4 nM

tested on: HCT-116; experiment: Antiproliferative activity against human HCT116 cells after 72 hrs by methylene blue staining; type: functional, cell-based; details: HCT-116, 72 h; procedure, shortened: as §1

SMILES | IC50
C/C(=C\c1csc(C)n1)[C@@H]1C[C@@H]2O[C@@H]2CCC[C@H](C)[C@H](O)[C@@H](C)C(=O)C(C)(C)[C@@H](O)CC(=O)O1 [EPOTHILONE A] | 2.8 nM
C/C(=C\c1csc(C)n1)[C@@H]1C[C@@H]2O[C@@H]2CCC[C@H](C)[C@H](O)[C@@H](C)C(=O)C(C)(C)/C=C/C(=O)O1 [3-DEOXY-2,3-DIDEHYDRO-EPO A] | 16.2 nM
C/C(=C\c1csc(C)n1)[C@@H]1C[C@@H]2O[C@@H]2CCC[C@H](C)[C@H](O)[C@@H](C)C(=O)C(C)(C)CCC(=O)O1 [3-DEOXY-EPO A] | 84.4 nM

tested on: not listed separately; experiment: Induction of pig brain alpha-beta-tubulin polymerization; design: species or system Sus scrofa; details: not given
Procedure, shortened: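 Porcine brain tubulin at 10 µM. Polymerization followed by turbidity at 340 nm until a stable A340 plateau (equilibrium between soluble and polymerized tubulin). EC50 is the concentration inducing 50% of the maximum achievable polymerization. The maximum is the plateau beyond which higher compound concentration gives no further A340 increase.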

SMILES | EC50
C/C(=C\c1csc(C)n1)[C@@H]1C[C@@H]2O[C@@H]2CCC[C@H](C)[C@H](O)[C@@H](C)C(=O)C(C)(C)[C@@H](O)CC(=O)O1 [EPOTHILONE A] | 4.6 µM
C/C(=C\c1csc(C)n1)[C@@H]1C[C@@H]2O[C@@H]2CCC[C@H](C)[C@H](O)[C@@H](C)C(=O)C(C)(C)/C=C/C(=O)O1 [3-DEOXY-2,3-DIDEHYDRO-EPO A] | 4.8 µM
C/C(=C\c1csc(C)n1)[C@@H]1C[C@@H]2O[C@@H]2CCC[C@H](C)[C@H](O)[C@@H](C)C(=O)C(C)(C)CCC(=O)O1 [3-DEOXY-EPO A] | 5.6 µM
